High-throughput results deposited in PubChem BioAssay by Johns Hopkins Ion Channel Center.
MrgX1 PAM – human MrgX1 positive allosteric modulation, primary screen; Q96LB2; MrgX1-HEK293, Fluo-4 calcium flux, FDSS; active compounds read high; B-score at 10 µM; actives 0.63% (n = 310,000); AID 588675;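 active means plate-corrected calcium response at least 3 library SD above typical, normal starting fluorescence, not activating the receptor alone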;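 further: compound read alongside a low EC10 to EC30 dose of BAM8-22 agonist; peak minus trough fluorescence over baseline measured at the second addition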
Target sequence (Q96LB2 whole entry, looked up): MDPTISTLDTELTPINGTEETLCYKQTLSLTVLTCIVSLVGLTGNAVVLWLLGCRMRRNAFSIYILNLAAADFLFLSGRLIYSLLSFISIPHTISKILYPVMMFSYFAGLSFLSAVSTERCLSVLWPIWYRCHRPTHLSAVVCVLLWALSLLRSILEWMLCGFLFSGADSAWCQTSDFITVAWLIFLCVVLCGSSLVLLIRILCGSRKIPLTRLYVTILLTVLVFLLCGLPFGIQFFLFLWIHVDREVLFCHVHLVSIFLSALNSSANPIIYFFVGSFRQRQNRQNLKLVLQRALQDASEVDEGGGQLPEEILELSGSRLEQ
MrgX1 agonist – agonists of human MrgX1 receptor; MrgX1-HEK293 cells, Fluo-4 calcium fluorescence, agonist mode; active compounds read high; B-score at 10 µM; AID 588627; Q96LB2; actives 0.44% (n = 310,000);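 active means calcium response B-score plate-corrected fluorescence ratio at least 3 library SD, with starting fluorescence B-score inside 5 SD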
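Material: MrgX1-expressing HEK293 cells / Dosing: compound as first of three additions / Incubation: overnight seeding, then 1 h dark dye loading / Signal: Fluo-4 NW calcium fluorescence / Evaluation: B-scored fluorescence response ratio / Benchmarks: positive and negative control wells on each plate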
RGS4 pot – RGS4 potentiation or activation | HEK293 M3R/inducible RGS4, carbachol calcium flux Fluo4; active compounds read low | B-score at 10 µM | actives 0.92% (n = 310,000) | AID 463111;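 active means B-score of the integrated calcium signal more than 4 SD below the library mean, with starting fluorescence not abnormally high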;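 further: negative B-score means reduced calcium response which marks RGS4 activation or potentiation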
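Detection: kinetic calcium fluorescence imaging with Fluo4-AM dye, 2 µM / Material: HEK293 cells with stable M3R and inducible RGS4 / Schedule: recording 10 s baseline at 1 Hz, 100 s post-agonist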
RGS4 inh – human RGS4 inhibition; HEK293 M3R/RGS4 inducible, Fluo-4 calcium flux; active compounds read high; triggered by carbachol at its EC20; B-score at 10 µM; actives 0.45% (n = 310,000); P49798; AID 463165;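 active means B-score, a plate-corrected calcium signal, over three deviations above library mean, with baseline fluorescence within five deviations of library mean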;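 further: RGS4 expression induced by doxycycline in cells with stable M3 receptor; B-score is computed from the integrated fluorescence ratio over baseline after carbachol; higher B-score means a larger calcium signal and so more RGS4 inhibition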
Target sequence (P49798 whole entry, looked up): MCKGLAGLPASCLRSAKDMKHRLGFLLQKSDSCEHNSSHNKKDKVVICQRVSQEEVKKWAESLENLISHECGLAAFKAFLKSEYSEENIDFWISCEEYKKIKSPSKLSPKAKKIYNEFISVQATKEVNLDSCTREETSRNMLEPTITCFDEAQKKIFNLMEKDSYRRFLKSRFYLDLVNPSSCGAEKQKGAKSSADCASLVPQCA
MrgX1 antag – human MrgX1 receptor antagonism, primary screen; B-score at 10 µM; actives 1.3% (n = 310,000); Q96LB2; MRGX1-HEK293 calcium flux, Fluo-4, BAM8-22 antagonism; active compounds read low;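 active means calcium-response B-score plate-corrected more than 3 library SD below zero, starting fluorescence within 5 deviations, no agonist response on first addition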;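 further: peak minus trough fluorescence over baseline after final BAM8-22 challenge near maximal dose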
The depositor's hits bear a star; i = inactive; · = no result shown. This is a sample that favours compounds with a hit; in the whole collection about 3.5% have one here.

SMILES	MrgX1 PAM	MrgX1 agonist	RGS4 pot	RGS4 inh	MrgX1 antag
Cc1ccc(Cn2cnc3c(cnn3-c3ccc(F)cc3)c2=O)cc1	i	i	i	i	i
CN(C(=O)c1ccc(OC2CCN(C(=O)c3cccnc3)CC2)cc1)C1CCCCC1	i	i	i	i	i
CC12CCC(=O)N1C(C(=O)Nc1cc(C(F)(F)F)ccc1N1CCCCC1)CS2 (stereo not given)	i	i	i	i	i
Cc1nn2c(N3CCCC3)cc(C(C)C)nc2c1-c1ccccc1	i	i	-7.12*	i	i
CCOc1ccc(NS(=O)(=O)c2ccc(C(=O)NCC3(N4CCCCC4)CCCCC3)cc2)cc1	i	i	i	i	-5.57*
Cc1cc(NC(=O)CCC(=O)N(c2ccccc2)C(C(=O)NC2CCCC2)c2ccccc2F)no1 (stereo not given)	i	i	i	i	i
CCOC(=O)C1CCN(C(=O)CSc2nccc(C)n2)CC1	i	i	i	i	i
CCN1C(=O)/C(=C\N2CCCCCC2)SC1=S	i	i	-8.28*	i	i
COc1ccc(NC(=O)CN2CCN(c3ccc(F)cc3)CC2)cc1	i	i	i	i	i
Clc1cccc(N/N=C/c2ccc(N3CCOCC3)s2)c1	i	i	i	i	i
CCCn1c(=O)c(C(=O)NCCc2ccc(OC)cc2)c(O)c2ccccc21	6.97*	i	i	i	i
CC(C)(C)C(=O)O/N=C(\N)c1c(Cl)cccc1Cl	i	i	-9.09*	i	i
Oc1ccccc1C1=Nc2nc3ccccc3n2C(c2ccccc2)C1 (stereo not given)	16.8*	i	i	i	i
COC(=O)C1CC(c2c(OC)cc(OC)cc2OC)=NO1 (stereo not given)	i	i	i	i	i
O=C(Oc1ccc(Cl)c2cccnc12)C12CC3CC(CC(C3)C1)C2	i	i	i	i	i
O=C(O)Cc1sc(N/N=C\c2ccccc2)nc1-c1ccccc1	i	i	i	i	-6.2*
O=C(NC(c1cccnc1)C(F)(F)F)c1cc(COc2ccc3c(c2)CCCC3)on1 (stereo not given)	i	i	-7.1*	i	i
O=C(O)c1cc(-c2ccc(/C=c3\sc4nc5ccc(Br)cc5n4c3=O)o2)ccc1Cl	i	41.8*	i	i	i
CCn1c(Cc2cccs2)nnc1SCC(=O)Nc1ccc(OC)c(OC)c1	i	i	i	i	-4.71*
COc1ccc2nc(C3CCCCC3)c3c(c2c1)CCC3	i	i	i	i	i
COC(=O)CCCC1=CC2=C(c3ccccc3)C(=O)C(C)(OC(=O)C3CCCC3)C(=O)C2=CN1C1CCCCC1 (stereo not given)	i	i	i	i	i
Cc1ccc2nc(N(CCCN(C)C)C(=O)c3ccc(S(=O)(=O)N4CCc5ccccc5C4)cc3)sc2c1	i	i	-7.8*	i	i
Cc1ccccc1OCCC(=O)OCC(=O)Nc1ccc2[nH]c(=O)[nH]c2c1	i	i	i	i	i
O=C(Cc1ccc(S(=O)(=O)N2CCOCC2)s1)Oc1ccc(F)cc1	i	i	i	i	i
CCN1CCN(c2c(Cl)cccc2NC(=O)c2ccc([N+](=O)[O-])o2)CC1	i	i	-7.54*	i	i
SMILES	MrgX1 PAM	MrgX1 agonist	RGS4 pot	RGS4 inh	MrgX1 antag
Cc1ccnc(N2C(=O)c3cccc4c([N+](=O)[O-])ccc(c34)C2=O)c1	i	i	i	i	-5.17*
Cc1c2cnn(CC(=O)NCCCN3CC(C)CC(C)C3)c(=O)c2c(C)n1Cc1ccccc1Cl (stereo not given)	i	i	i	i	-6.89*
CCN(CC)S(=O)(=O)c1ccc(C(=O)NCC(=O)NCCCc2ccccc2)cc1	·	·	i	i	·
O=c1[nH]c(NCCO)nnc1Cc1ccccc1	i	i	i	i	i
Cc1ccc(C(=O)NCc2ccccn2)cc1S(=O)(=O)N1CCCCC1	i	i	i	i	i
c1ccc(C[n+]2ccc3ccccc3c2)cc1	i	i	-7.92*	i	i
COc1ccc(OC)c(NC(=O)COC(=O)CCCN2C(=O)c3ccccc3C2=O)c1	i	i	i	i	-9.04*
OC1(C#CCN2CCCC2)c2ccccc2-c2ccccc21	i	i	-6.99*	i	i
CC1=[N+](C)N(c2ccccc2)C(=O)C1N=Cc1ccccc1Cl (stereo not given)	i	i	i	i	i
O=C(O)c1nn(CC(=O)N2CCN(c3ncc(C(F)(F)F)cc3Cl)CC2)c(=O)c2ccccc12	i	i	i	i	i
CC(=O)Nc1ccc(/C=N/N2C(=O)NC(C)(c3ccc(OC(F)F)cc3)C2=O)cc1 (stereo not given)	i	30.6*	-6.95*	i	i
CC(C)CSC1=NSC2=NC(=O)/C(=C\c3ccccc3)C(=N)N12	i	27.4*	i	i	i
Cc1nnc2ccc(-c3ccc(NS(=O)(=O)c4ccccc4F)cc3)nn12	i	i	i	i	i
Nc1cc(C(=O)OCC(=O)NCCNC(=O)COC(=O)c2ccc(Cl)c(N)c2)ccc1Cl	i	i	i	i	i
CC(=O)Nc1ccc(S(=O)(=O)NCc2nc(-c3ccccc3Cl)no2)cc1	i	i	i	i	i
Cc1ccc2nc(C)cc(C(=O)N3CCCC(N4CCN(c5ccccc5C)CC4)C3)c2c1 (stereo not given)	i	i	i	i	i
O=C(CC1CCCCC1)NC1CCCC1	i	i	i	i	i
O=[N+]([O-])c1ccc(Cl)cc1NCc1cccnc1	i	i	i	i	i
Cc1ccc(S(=O)(=O)c2c(N)n(Cc3ccco3)c3nc4ccccc4nc23)cc1C	i	i	i	i	-4.77*
Cc1cccc(-n2c(CNC(=O)c3ccc(S(=O)(=O)N(C)C)cc3)nnc2SCC(=O)Nc2ccc(F)cc2)c1	i	i	-8.1*	i	i
O=C(COC(=O)Cn1cnc2ccccc2c1=O)Nc1cc(Cl)ccc1[N+](=O)[O-]	i	i	i	i	i
Cc1ccc(C)c(N2CCN(C(=O)CCCN3C(=S)NC(C)(C)CC3C)CC2)c1 (stereo not given)	i	i	i	i	-4.62*
C=CC[N+]1(CC#Cc2ccccc2)CCCC1	i	i	i	i	i
O=C(O)CCC(=O)NNC(=O)c1ccc(Br)cc1	i	i	i	i	-9.28*
O=C(Nc1cccc([N+](=O)[O-])c1)c1cc2ccccc2cc1O	i	i	i	i	-4.83*
CCOc1ccc(-c2cc(N3C(=O)Nc4ccccc4N3O)n[nH]2)cc1	i	i	i	i	-6.69*
